The results in this text go back to PubChem BioAssay AID651783 (The Scripps Research Institute Molecular Screening Center, 2012).

The campaign covered roughly 2,400 compounds. About 2,000 (83%) were called active.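 The calls were made as follows: active = activation above a cutoff set at the run's mean compound activation plus 3 SD (cut at about 39% in these data); inactive = the rest.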 So high a share suggests a set chosen from earlier hits. A selection follows.

Trace amine-associated receptor 1 (Homo sapiens), sequence (Q96RJ0 whole entry, looked up): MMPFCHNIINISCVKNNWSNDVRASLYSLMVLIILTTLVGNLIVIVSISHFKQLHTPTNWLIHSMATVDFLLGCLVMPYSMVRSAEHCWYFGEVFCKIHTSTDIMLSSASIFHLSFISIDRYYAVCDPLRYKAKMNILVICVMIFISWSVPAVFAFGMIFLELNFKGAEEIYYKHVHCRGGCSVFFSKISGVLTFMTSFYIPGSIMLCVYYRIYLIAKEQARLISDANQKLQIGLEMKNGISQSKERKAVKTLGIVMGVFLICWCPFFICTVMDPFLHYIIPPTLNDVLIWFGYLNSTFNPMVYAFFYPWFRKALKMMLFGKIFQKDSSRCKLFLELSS

In this test the target is Trace amine-associated receptor 1 (Homo sapiens) (UniProt Q96RJ0). Nature of the test: human TAAR1 agonists, retest of hits, confirmation, Fluo-8 calcium fluorescence, CHO RD-HGA16 cells (AID 651783).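 Also: promiscuous G-alpha-16 overexpression reroutes TAAR1 signalling from cAMP to calcium; peak fluorescence divided by basal pre-compound fluorescence per well; 0% = DMSO wells and 100% = phenethylamine at EC100.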 The conditions noted are these: CHO RD-HGA16 TAAR1, Fluo-8 calcium fluorescence; at 3 µM; hits give high values. In outline: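 material = RD-HGA16 CHO cells co-expressing hTAAR1 and promiscuous Gα16 | dosing = 3 µM single dose | incubation = Fluo-8 dye loading 75 min 37 °C, then 30 min room temperature | measured by = kinetic Fluo-8 calcium fluorescence over 140 s after basal | read-out = % activation from max-to-basal fluorescence ratio, DMSO-to-PEA scaled | repeats = triplicate wells per compound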
Consider `CC(Cc1ccccc1)NC=O` (centres undefined), for which the activation is 82.1% (active).

Consider `Clc1ccc2nc3c(c(-c4ccccc4)c2c1)CNCC3`, for which the activation was 71% (active). The value for `NCC(O)c1ccc(O)cc1` (centres undefined) was 88.3% (active); that for `Cc1cccc(N2C(=O)NC(=O)/C(=C\c3cnn(-c4ccccc4)c3)C2=O)c1` was 46.7% (active). For `CCC(=NCCc1ccccc1)c1c(O)n(C2CCCCC2)c(=O)[nH]c1=O` the value was 76.4% (active); for `COc1ccc(Br)cc1CNCCc1cccc(Cl)c1`, 71% (active); for `c1ccc(CCNC2CCCCCC2)cc1`, 91.8% (active). For `O=C1NC(=O)N(Cc2ccco2)C(=O)/C1=C\c1ccc(-c2ccc(F)cc2)o1` the value was 52.5% (active). For `CCCCC(=O)N/N=C/c1c(O)n(CC)c(=S)n(CC)c1=O`, the activation was 106% (active).
